ChEMBL document CHEMBL1140324, “Rational design of non-nucleoside, potent, and orally bioavailable adenosine deaminase inhibitors: predicting enzyme conformational change and metabolism” (J Med Chem, 2005)
Where “and” joins values, the source holds several entries; their conditions need not be identical. Equal values may be shown once.

Legend:
[1] = (§1) Oral bioavailability in rat (dose 10 mg/kg); assay type: ADME, organism-based; conditions: in vivo
Method in brief: (§2)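 Rats dosed orally at 10 mg/kg (n = 2–3). Cmax and t1/2 are taken from plasma. AUC covers 0–24 h. Bioavailability is the oral exposure parameter for the same dosing.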

[2] = Maximum plasma concentration after peroral administration of 10 mg/kg in rat; assay type: ADME, organism-based; parameters: dose 10 mg/kg, route oral; conditions: po; method in brief: as §2
Rattus norvegicus [3] = species on record: Rattus norvegicus; test: Peroral dose showing antiinflammatory effect in adjuvant arthritis model in rats; assay type: functional; conditions: po
Method in brief: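 Rat adjuvant arthritis model with oral dosing. Anti-inflammatory potency is reported as ED30 in mg/kg po.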

[4] = In vitro clearance in human liver microsomes; assay type: ADME, Microsome; conditions: read-out: Clearance
[5] = Oral bioavailability in dog (dose 10 mg/kg); assay type: ADME, organism-based, Canis lupus familiaris; conditions: in vivo
Method in brief: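 Dogs dosed orally at 10 mg/kg (n = 2–3). Oral bioavailability was determined.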

[6] = Plasma half life (10 mg/kg, p.o.) in rat; assay type: ADME, organism-based; conditions: po; method in brief: as §2
Mus musculus [7] = test: Antitumor activity (32 mg/kg, p.o., u.i.d.) expressed as median survival time is its ability to inhibit lymphoma U-937 tumor growth inoculated in mice; assay type: functional
Method in brief: (§3)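 SCID mice bearing U-937 lymphoma. Inhibitor given orally as HCl salt, either once (u.i.d.) or twice (b.i.d.) daily, in combination with the antitumor nucleoside AraA. Read-out was median survival time in days, compared with an untreated control group and an AraA-alone arm (10 mg/kg).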

[8] = Area under blood-concentration time curve after 10 mg/kg peroral dose in rat; assay type: ADME, organism-based; parameters: dose 10 mg/kg, route oral; conditions: in vivo, po; method in brief: as §2
[9] = In vitro clearance in dog liver microsomes; assay type: ADME, Canis lupus familiaris, Microsome
Mus musculus [10] = test: Antitumor activity (10 mg/kg, p.o., u.i.d.) expressed as median survival time is its ability to inhibit lymphoma U-937 tumor growth inoculated in mice; assay type: functional; method in brief: as §3
[11] = In vitro clearance in rat liver microsomes; assay type: ADME, Microsome; conditions: read-out: Clearance
Adenosine deaminase = molecular target: T1, Adenosine deaminase (Homo sapiens, UniProt P00813); test: Inhibitory concentration against adenosine deaminase
T1 sequence (P00813 whole entry): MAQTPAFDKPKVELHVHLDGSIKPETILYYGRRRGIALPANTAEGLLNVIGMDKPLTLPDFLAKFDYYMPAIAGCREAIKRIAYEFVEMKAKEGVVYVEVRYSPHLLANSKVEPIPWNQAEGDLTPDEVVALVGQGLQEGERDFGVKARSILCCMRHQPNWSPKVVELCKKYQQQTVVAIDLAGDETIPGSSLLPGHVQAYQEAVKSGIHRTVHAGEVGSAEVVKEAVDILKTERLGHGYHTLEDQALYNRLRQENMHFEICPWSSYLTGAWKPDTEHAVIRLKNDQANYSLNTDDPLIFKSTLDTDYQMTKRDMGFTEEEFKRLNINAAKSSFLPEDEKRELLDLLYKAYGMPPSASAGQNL

Rattus norvegicus [12] = test: as §1; assay type: functional, organism-based; method in brief: as §2
Mus musculus [13] = test: Antitumor activity (0.25 mg/kg, i.p.) on lymphoma U-937 tumor growth inoculated in mice; assay type: functional
Method in brief: (§4)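 SCID mouse U-937 lymphoma model. Pentostatin given intraperitoneally once daily. Efficacy read as median survival time in days, relative to a control group.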

Mus musculus [14] = test: Antitumor activity (2.5, i.p.) on lymphoma U-937 tumor growth inoculated in mice; assay type: functional; method in brief: as §4
Mus musculus [15] = test: Antitumor activity (10 mg/kg, p.o., b.i.d.) on lymphoma U-937 tumor growth inoculated in mice; assay type: functional; method in brief: as §3
Mus musculus [16] = test: Antitumor activity (32 mg/kg, p.o., b.i.d.) expressed as median survival time is its ability to inhibit lymphoma U-937 tumor growth inoculated in mice; assay type: functional; method in brief: as §3
Mus musculus [17] = test: Antitumor activity (10 mg/kg, p.o., b.i.d.) expressed as median survival time is its ability to inhibit lymphoma U-937 tumor growth inoculated in mice; assay type: functional; method in brief: as §3

SMILES	Cmax [2] [ng/mL]	ED30 (Rattus norvegicus [3]) [mg/kg]	half-life [6] [h]	AUC [8] [ng·h/mL]	Clearance [9] [mL/min/kg]	CLint scaled [11] [mL/min/kg]	IC50 (Adenosine deaminase) [nM]	further results
C[C@H](O)[C@@H](CCc1cccc2oc(-c3ccc(Cl)cc3)nc12)n1cnc(C(N)=O)c1	14700	0.3	1.87	56200	6.2	50	8.7	bioavailability [1]: 86%; CLint scaled [4]: 12 mL/min/kg; bioavailability [5]: 81%; MST (Mus musculus [7]): 45.5 days; MST (Mus musculus [10]): 43 days
C[C@H](O)[C@@H](CCc1cccc2nc(-c3ccc(Cl)cc3)oc12)n1cnc(C(N)=O)c1	5580	0.6	3.45	29600	6	131	–	CLint scaled [4]: 34 mL/min/kg; bioavailability [5]: 50%; bioavailability (Rattus norvegicus [12]): 52%
OC[C@H]1O[C@@H](n2cnc3c2N=CNC[C@H]3O)C[C@@H]1O [PENTOSTATIN]	–	–	–	–	–	–	–	MST (Mus musculus [13]): 34 days; MST (Mus musculus [14]): 42.5 days
Nc1ncnc2c1ncn2[C@@H]1O[C@H](CO)[C@@H](O)[C@@H]1O [VIDARABINE]	–	–	–	–	–	–	–	MST (Mus musculus [15]): 34 days
NC(=O)c1cn(C(CO)CCc2cccc3ccccc23)cn1 (configuration not stated)	–	–	–	–	–	–	570	–
Cn1cc(CC[C@H](CO)n2cnc(C(N)=O)c2)c2cc(OCCCc3ccc(Cl)cc3)ccc21	210	–	1.09	260	–	643	6.7	–
NC(N)=Nc1nc(-c2ccc(CNc3nc4ccccc4[nH]3)s2)cs1	–	–	–	–	–	–	700	–
C[C@H](O)[C@@H](CCc1cccc2ccccc12)n1cnc(C(N)=O)c1	1250	–	–	1370	30	–	16	–
C[C@H](O)[C@@H](CCc1cccc(Cl)c1Cl)n1cnc(C(N)=O)c1	1630	1.6	–	2110	21	–	15	MST (Mus musculus [16]): 42.5 days and 38 days; MST (Mus musculus [17]): 34 days
